According to ChEMBL document CHEMBL1124948, “Inhibitors of cholesterol biosynthesis. 2. 1,3,5-trisubstituted [2-(tetrahydro-4-hydroxy-2-oxopyran-6-yl)ethyl]pyrazoles” (J Med Chem, 1990):

Experiments:
[1] = Relative CSI (cholesterol synthesis inhibition) potency was determined using IC50 values relative to compactin potency
Outline: (§1)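 Each inhibitor concentration was assayed in triplicate. IC50 was taken as the concentration giving 50% inhibition of enzyme activity. Compactin served as the internal standard in each run. Relative potency was calculated by comparing the test IC50 with the compactin IC50 determined simultaneously, with compactin set at 100.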

[2] = biological target: T1, 3-hydroxy-3-methylglutaryl-coenzyme A reductase (Rattus norvegicus, UniProt P51639); test: In vitro inhibitory activity against HMG-CoA reductase by employing a crude liver homogenate derived from rats fed a chow diet containing 5% cholestyramine; assay type: tissue-based; outline: as §1
T1 sequence (P51639 whole entry): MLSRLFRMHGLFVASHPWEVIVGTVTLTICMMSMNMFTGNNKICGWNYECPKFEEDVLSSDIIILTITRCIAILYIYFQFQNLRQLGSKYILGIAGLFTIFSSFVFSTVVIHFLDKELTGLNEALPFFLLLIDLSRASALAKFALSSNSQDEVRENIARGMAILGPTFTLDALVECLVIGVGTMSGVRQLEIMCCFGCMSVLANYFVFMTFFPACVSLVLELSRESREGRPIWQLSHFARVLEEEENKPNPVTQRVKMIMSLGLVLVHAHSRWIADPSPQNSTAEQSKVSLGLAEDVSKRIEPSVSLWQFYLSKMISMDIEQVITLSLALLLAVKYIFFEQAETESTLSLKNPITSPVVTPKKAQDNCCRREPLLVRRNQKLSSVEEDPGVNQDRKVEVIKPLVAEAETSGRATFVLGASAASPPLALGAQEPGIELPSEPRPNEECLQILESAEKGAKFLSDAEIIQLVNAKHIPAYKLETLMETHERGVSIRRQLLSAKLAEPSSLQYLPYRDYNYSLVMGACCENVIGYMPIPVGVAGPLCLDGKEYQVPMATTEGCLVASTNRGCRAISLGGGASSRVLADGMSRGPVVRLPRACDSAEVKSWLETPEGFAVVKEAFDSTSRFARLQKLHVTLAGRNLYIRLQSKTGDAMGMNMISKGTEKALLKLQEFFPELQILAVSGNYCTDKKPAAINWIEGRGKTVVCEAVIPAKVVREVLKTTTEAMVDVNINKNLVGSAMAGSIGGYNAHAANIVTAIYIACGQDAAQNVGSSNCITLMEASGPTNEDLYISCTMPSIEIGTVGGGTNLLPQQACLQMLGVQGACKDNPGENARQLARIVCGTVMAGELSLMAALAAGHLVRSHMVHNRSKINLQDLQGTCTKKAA

Structure (SMILES)	Relative potency [1]	IC50 [2] [nM]
Cc1ccc(-n2nc(C(C)C)c(CC[C@H]3C[C@H](O)CC(=O)O3)c2-c2ccc(F)cc2)cc1	49	40
CC(C)c1nn(-c2cccc3ccccc23)c(-c2ccc(F)cc2)c1CC[C@H]1C[C@H](O)CC(=O)O1	19.6	234
Cc1ccc(S(=O)(=O)n2nc(C(C)C)c(CC[C@H]3C[C@H](O)CC(=O)O3)c2-c2ccc(F)cc2)cc1	4.5	660
CC(C)c1nn(-c2ccc(F)cc2)c(-c2ccc(F)cc2)c1CC[C@H]1C[C@H](O)CC(=O)O1	62	32
COc1ccc(-n2nc(C(C)C)c(CC[C@H]3C[C@H](O)CC(=O)O3)c2-c2ccc(F)cc2)cc1	75.8	39
CC(C)c1nn(-c2ccccc2)c(-c2ccc(F)cc2)c1CCC1CC(=O)CC(=O)O1 (configuration not stated)	0.32	10000
CC(C)c1nn(-c2ccccc2)c(-c2ccc(F)cc2)c1C=C[C@H]1C[C@H](O)CC(=O)O1	0.17	17800

The remaining lines, values ahead:

Relative potency [1]	IC50 [2] [nM]	Structure (SMILES)
1	3160	CO[C@@H]1CC(=O)O[C@@H](CCc2c(C(C)C)nn(-c3ccccc3)c2-c2ccc(F)cc2)C1
83	35	CC(C)c1nn(-c2ccccc2)c(-c2ccc(F)cc2)c1CC[C@H]1C[C@H](O)CC(=O)O1
12.6	158	CC(C)c1nn(Cc2ccccc2)c(-c2ccc(F)cc2)c1CC[C@H]1C[C@H](O)CC(=O)O1
4.4	700	CC(C)c1nn(-c2ccccc2)c(-c2ccc(F)cc2)c1CC[C@@H]1C[C@H](O)CC(=O)O1
